Test results published in ChEMBL document CHEMBL1156107, “Synthesis of new alkylaminooxysterols with potent cell differentiating activities: identification of leads for the treatment of cancer and neurodegenerative diseases” (J Med Chem, 2009).
Activity calls are given as the source filed them. No cut-off for these calls is given here.

Columns and labels:
A549 = assay: Cytotoxicity against human A549 cells after 72 hrs by trypan blue exclusion assay; assay type: functional, cell-based; settings: A549, 72 h
How it was run: (§1)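 Cells were exposed for 72 h to the test agent at increasing concentrations from 10 nM to 20 μM, at 37 °C in humidified 5% CO2. Cells were scraped and resuspended in 0.25% w/v trypan blue in PBS, and dead cells were counted under a light microscope in a Malassez chamber. IC50 is the concentration giving 50% cytotoxicity. Values are mean ± SE of three independent experiments, each run in duplicate.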

P19 [1] = assay: Cytotoxicity against mouse P19 cells after 72 hrs by trypan blue exclusion assay; assay type: functional, cell-based; settings: P19, 72 h; how it was run: as §1
SK-N-SH = assay: Cytotoxicity against human SK-N-SH cells after 72 hrs by trypan blue exclusion assay; assay type: functional, cell-based; how it was run: as §1
SH-SY5Y = assay: Cytotoxicity against human SH-SY5Y cells after 72 hrs by trypan blue exclusion assay; assay type: functional, cell-based; how it was run: as §1
[2] = Cytotoxicity against mouse Neuro2a cells after 72 hrs by trypan blue exclusion assay; assay type: functional, cell-based; settings: N2a; how it was run: as §1
[3] = Cytotoxicity against human U87 cells after 72 hrs by trypan blue exclusion assay; assay type: functional, cell-based, U-87MG ATCC; settings: U-87 MG; how it was run: as §1
U-937 [4] = assay: Cytotoxicity against human U937 cells after 72 hrs by trypan blue exclusion assay; assay type: functional, cell-based; settings: U-937, 72 h; how it was run: as §1
NB-4 = assay: Cytotoxicity against human NB4 cells after 72 hrs by trypan blue exclusion assay; assay type: functional, cell-based; settings: NB-4, 72 h; how it was run: as §1
KG-1 = assay: Cytotoxicity against human KG1 cells after 72 hrs by trypan blue exclusion assay; assay type: functional, cell-based; settings: KG-1, 72 h; how it was run: as §1
HCT-8 = assay: Cytotoxicity against human HCT8 cells after 72 hrs by trypan blue exclusion assay; assay type: functional, cell-based; settings: HCT-8, 72 h; how it was run: as §1
SW-620 = assay: Cytotoxicity against human SW620 cells after 72 hrs by trypan blue exclusion assay; assay type: functional, cell-based; settings: SW-620, 72 h; how it was run: as §1
U-937 [5] = assay: Induction of dendrite out growth in IL-4/GMCSF-stimulated human U937 cells assessed as dendrite length at 100 nM after 48 hrs by light microscopy; assay type: functional
How it was run: (§2)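 U937 cells at 1.1 × 10⁶ cells/mL were primed with 10 ng/mL PMA for 48 h in RPMI with 10% heat-inactivated serum. Adherent cells were then given 100 ng/mL IL-4 plus 100 ng/mL GM-CSF or 100 nM compound for 48 h. Dendrite length scored by light microscopy, from none to over 100 μm with a contact network.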

U-937 [6] = assay: Cytotoxicity against human U937 cells after 3 days by trypan blue exclusion assay; assay type: functional, cell-based; settings: Homo sapiens, U-937, 72 h; read-out: IC50
How it was run: (§3)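 U937 and P19 cells treated with compound. Cell death scored by trypan blue exclusion, with cells scraped, suspended in 0.25% w/v trypan blue in PBS and counted in a Malassez cell. IC50 is the concentration giving 50% cytotoxicity.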

P19 [7] = assay: Induction of dendrite out growth in IL-4/GMCSF-stimulated mouse P19 cells assessed as dendrite length at 100 nM after 48 hrs by light microscopy; assay type: functional
P19 [8] = assay: Cytotoxicity against mouse P19 cells after 3 days by trypan blue exclusion assay; assay type: functional, cell-based; settings: Mus musculus, P19, 72 h; read-out: IC50; how it was run: as §3
U-937 [9] = assay: Cytotoxicity against human U937 cells assessed as modification of cell morphology; assay type: functional
P19 [10] = assay: Cytotoxicity against mouse P19 cells assessed as modification of cell morphology; assay type: functional
U-937 [11] = assay: Induction of dendrite outgrowth in IL-4/GMCSF-stimulated human U937 cells assessed as dendrite length after 48 hrs by light microscopy; assay type: functional; how it was run: as §2
P19 [12] = assay: Induction of dendrite outgrowth in IL-4/GMCSF-stimulated mouse P19 cells assessed as dendrite length after 48 hrs by light microscopy; assay type: functional
MCF7 [13] = assay: Cell cycle arrest in human MCF7 cells assessed as accumulation at pre-G1 phase at 1 uM after 48 hrs by FACS analysis; assay type: functional
How it was run: (§4)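 Cells plated at 250 000 per 100 mm plate and exposed to solvent vehicle or compound for 48 h. Trypsinized cells fixed in 70% ethanol, treated with 100 μg/mL RNase A for 30 min at 37 °C, then stained with 50 μg/mL propidium iodide in 0.25% Tween-20 for 30 min at 37 °C in the dark. DNA content of 1 × 10⁶ cells read by flow cytometry, giving sub-G1, G0/G1, S and G2/M fractions.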

MCF7 [14] = assay: Cell cycle arrest in human MCF7 cells assessed as accumulation at G1 phase at 1 uM after 48 hrs by FACS analysis; assay type: functional; how it was run: as §4
MCF7 [15] = assay: Cell cycle arrest in human MCF7 cells assessed as accumulation at S phase at 1 uM after 48 hrs by FACS analysis; assay type: functional; how it was run: as §4
MCF7 [16] = assay: Cell cycle arrest in human MCF7 cells assessed as accumulation at G2/M phase at 1 uM after 48 hrs by FACS analysis; assay type: functional; how it was run: as §4
MCF7 [17] = assay: Induction of human MCF7 cell differentiation assessed as lipid accumulation in intracytoplasmic vesicle at 1 uM after 48 hrs by oil red O staining-based light microscopy; assay type: functional
How it was run: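 MCF-7 cells on glass coverslips treated with drug, fixed in 3.7% paraformaldehyde for 1 h at room temperature, and stained with oil red O in 60% isopropanol with hematoxylin counterstain. Dye extracted with isopropanol and read at 510 nm, with control subtracted and the value normalized to SYBR green DNA stain.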

MCF7 [18] = assay: Induction of human MCF7 cell differentiation assessed as milk fat accumulation in intracytoplasmic vesicle at 1 uM after 48 hrs by Bligh and Dyer method; assay type: functional, cell-based
How it was run: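 MCF-7 cells (5 million) exposed to vehicle or compound for 48 h, washed three times in PBS. Lipids extracted by the Bligh and Dyer method and triglycerides quantified.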

MCF7 [19] = assay: Induction of human MCF7 cell differentiation assessed as stimulation of milk fat globulin expression at 1 uM after 48 hrs by immunocytochemistry; assay type: functional, cell-based
SK-MEL-28 [20] = assay: Cell cycle arrest in human SK-MEL-28 cells assessed as accumulation at pre-G1 phase at 1 uM after 48 hrs by FACS analysis; assay type: functional; how it was run: as §4
SK-MEL-28 [21] = assay: Cell cycle arrest in human SK-MEL-28 cells assessed as accumulation at G1 phase at 1 uM after 48 hrs by FACS analysis; assay type: functional; how it was run: as §4
SK-MEL-28 [22] = assay: Cell cycle arrest in human SK-MEL-28 cells assessed as accumulation at S phase at 1 uM after 48 hrs by FACS analysis; assay type: functional; how it was run: as §4
SK-MEL-28 [23] = assay: Cell cycle arrest in human SK-MEL-28 cells assessed as accumulation at G2/M phase at 1 uM after 48 hrs by FACS analysis; assay type: functional; settings: in the assay text read “G0/G1 phase” for “G2/M phase”; how it was run: as §4
SK-MEL-28 [24] = assay: Induction of melanogenesis in human SK-MEL-28 cells assessed as cellular melanin content at 1 uM after 48 hrs by fluorimetry; assay type: functional, cell-based; settings: in the assay text read “by spectrophotometry” for “by fluorimetry”
How it was run: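 SK-Mel-28 cells exposed to compound, washed in PBS and pelleted. Pellets of 2 × 10⁶ cells dissolved in 1 M NaOH for 1 h at 80 °C. Melanin read spectrophotometrically at 405 nm.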

MCF7 [25] = assay: Cytotoxicity against human MCF7 cells after 72 hrs by trypan blue exclusion assay; assay type: functional, cell-based; settings: MCF7, 72 h; how it was run: as §1
[26] = Cytotoxicity against mouse TSA cells after 72 hrs by trypan blue exclusion assay; assay type: functional, cell-based; settings: TS/A; how it was run: as §1
SK-MEL-28 [27] = assay: Cytotoxicity against human SK-MEL-28 cells after 72 hrs by trypan blue exclusion assay; assay type: functional, cell-based; settings: SK-MEL-28, 72 h; how it was run: as §1
B16-F10 = assay: Cytotoxicity against mouse B16F10 cells after 72 hrs by trypan blue exclusion assay; assay type: functional, cell-based; settings: B16-F10, 72 h; how it was run: as §1
SK-MEL-28 [28] = assay: Induction of melanogenesis in human SK-MEL-28 cells assessed as cellular melanin content at 1 uM after 48 hrs by spectrophotometry
SK-MEL-28 [29] = assay: Effect on human SK-MEL-28 cell morphology assessed as appearance of type 4 melanosomes at 1 uM after 48 hrs by transmission electron microscopy
SK-MEL-28 [30] = assay: Effect on human SK-MEL-28 cell morphology assessed as change from fibroblastic to melanocytic morphology at 1 uM after 48 hrs by light microscopy

SMILES: CC(C)CCC[C@@H](C)[C@H]1CC[C@H]2[C@@H]3C[C@@H](NCCc4cnc[nH]4)[C@@]4(O)C[C@@H](O)CC[C@]4(C)[C@H]3CC[C@]12C [DENDROGENIN A]
- IC50 (A549): 2560 nM
- IC50 (P19 [1]): 1800 nM
- IC50 (SK-N-SH): 2240 nM
- IC50 (SH-SY5Y): 1350 nM
- IC50 [2]: 2320 nM
- IC50 [3]: 740 nM
- IC50 (U-937 [4]): 790 nM
- IC50 (NB-4): 1320 nM
- IC50 (KG-1): 5530 nM
- IC50 (HCT-8): 890 nM
- IC50 (SW-620): 420 nM
- Activity (U-937 [5]): 50 um
- IC50 (U-937 [6]): 800 nM
- Activity (P19 [7]): 50 um
- IC50 (P19 [8]): 2400 nM
- Activity (U-937 [9]): 40%
- Activity (P19 [10]): 65%
- Activity (U-937 [11]): > 200 um
- Activity (P19 [12]): > 200 um
- Activity (MCF7 [13]): 3%
- Activity (MCF7 [14]): 75%
- Activity (MCF7 [15]): 11%
- Activity (MCF7 [16]): 11%
- Activity (MCF7 [17]): Active
- Activity (MCF7 [18]): Active
- Activity (MCF7 [19]): Active
- Activity (SK-MEL-28 [20]): 1%
- Activity (SK-MEL-28 [21]): 82%
- Activity (SK-MEL-28 [22]): 7%
- Activity (SK-MEL-28 [23]): 10%
- Activity (SK-MEL-28 [24]): Active
- IC50 (MCF7 [25]): 2310 nM
- IC50 [26]: 1280 nM
- IC50 (SK-MEL-28 [27]): 2120 nM
- IC50 (B16-F10): 680 nM
- Activity (SK-MEL-28 [28]): Active
- Activity (SK-MEL-28 [29]): Active
- Activity (SK-MEL-28 [30]): Active
